Experiment [1] can be described thus: inhibitors of TNFa-induced NFkB p65 translocation, primary screen, imaging, HUVEC, MLSMR starter and 10KST1 sets (AID 438;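 active means inhibition above 20% together with a positive visual image hit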;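 further: compound added about 3h40 before a 20 min TNFalpha stimulation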;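 on inhibition: signal is the nuclear over cytoplasmic p65 intensity ratio per well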). The conditions noted are these: HUVEC TNFa-induced p65 nuclear translocation; cell count: measured here: nuclei count (cytotoxicity indicator), at 2.08 µM; inhibition: at 2 µM, stronger effect = higher value, 0% TNFa-plus-vehicle, 100% no-TNFa wells.

The nature of experiment [2]: inhibitors of mutant huntingtin aggregation, primary screen, imaging, exon1htt(103Q)mCFP cells, high-content imaging (AID 483;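 active means visual image review flags a hit and inhibition of aggregation exceeds 20%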;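 further: compound exposure lasted 3 days before fixation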;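 on nuclei count: percent of the per-plate median nuclei count of sample wells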). Particulars: exon1htt(103Q)mCFP cell line, aggregate imaging, at 2 µM; inhibition of aggregation: stronger effect = higher value; nuclei count: measured here: cell count, toxicity.
Experiment [3] in a line: inhibitors of E-selectin induction by TNFa, primary screen, imaging, HUVEC, immunofluorescence, MLSMR starter and 10KST1 sets (AID 487).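 On inhibition: signal is fraction of cell area covered by stained E-selectin grains.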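 On nuclei count: 100% = median nuclei count of all wells on the same plate.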 Particulars: HUVEC TNFalpha-induced E-selectin immunofluorescence imaging, at 2 µM; inhibition: stronger effect = higher value; nuclei count: measured here: cell number, toxicity.
In experiment [4] the target is Voltage-gated potassium channel subunit beta-2 (Rattus norvegicus) (UniProt P62483). In words: KvBeta enzyme negative modulators, primary screen, biochemical, NADPH fluorescence (AID 622;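 active means fluorescence slope higher than the sample average by over 3 SD, cut at about -0.22 in these data, passing the limit was not always enough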;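 further: slope of raw intensity against log time taken from 70 to 1610 s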). The conditions noted are these: recombinant KvBeta, 4-cyanobenzaldehyde reduction, at 10 µM, stronger effect = higher value.
The target is the same in experiment [5]. In words: KvBeta positive modulators, primary screen, biochemical, NADPH fluorescence (AID 623;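 active means NADPH fluorescence slope more negative than the mean of all samples by about 3 SD, 99.7% confidence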;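 further: fluorescence intensity change per second fitted from 20 to 320 s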). The conditions noted are these: Recombinant KvBeta, NADPH fluorescence decrease slope, 10 min; at 10 µM; stronger effect = lower value.
Experiment [6] addresses Muscarinic acetylcholine receptor M4 (Homo sapiens) (UniProt P08173). In words: compounds altering M4/GIRK thallium flux, either direction, primary screen, M4 allosteric agonist project, cell-based, HEK293 M4/GIRK, BTC-AM (AID 625;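 active means fluorescence slope after compound addition differing from the mean of all tested samples at 99.7% confidence, mostly higher but some lower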;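 further: thallium influx through GIRK channels coupled to M4 in HEK293 cells with BTC-AM dye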). Particulars: at 10 µM, actives lie on both sides. The method, boiled down: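 Assay system: HEK293 cells with M4 receptor and GIRK channels / Controls: carbachol and DMSO controls / Schedule: 1 h dye loading, 2 min kinetic read / Technique: kinetic fluorescence with BTC-AM dye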

Experiment [7] in a line: inhibitors of Sendai virus-induced IRF3 signaling, primary screen, TLR/RLR signaling modifier project, cell-based, Sendai virus stimulus, luciferase, 10K MLSCN set (AID 602276;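 active means inhibition at or above 50% at 10 µM; inactive means inhibition below 50%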;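 further: firefly luciferase from ISG56 promoter only with Renilla not read in this screen; 0% = Sendai virus plus DMSO and 100% = medium plus DMSO without virus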). The conditions noted are these: HEK293 RL24 IRF3 luciferase reporter, at 10 µM, stronger effect = higher value.
A short description of experiment [8]: inhibitors of poly I:C-induced TLR3 signaling, primary screen, cell-based, poly I:C stimulus, luciferase, 10K MLSCN set (AID 602277;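 active means inhibition of the reporter signal at or above 50%; inactive means inhibition below 50%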). Particulars: HEK293-TLR3 RL24 IRF3 luciferase reporter, at 10 µM, stronger effect = higher value.

Molecules are shown by their SMILES. Active and inactive are the calls of the source.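 How the source made its calls, unless noted: active means visually confirmed hit in the image check and inhibition above 20%; inconclusive means visually confirmed hit but inhibition not above 20%; inactive means no visual hit in the image check.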

Chain of Voltage-gated potassium channel subunit beta-2 (Rattus norvegicus) (P62483 whole entry, looked up): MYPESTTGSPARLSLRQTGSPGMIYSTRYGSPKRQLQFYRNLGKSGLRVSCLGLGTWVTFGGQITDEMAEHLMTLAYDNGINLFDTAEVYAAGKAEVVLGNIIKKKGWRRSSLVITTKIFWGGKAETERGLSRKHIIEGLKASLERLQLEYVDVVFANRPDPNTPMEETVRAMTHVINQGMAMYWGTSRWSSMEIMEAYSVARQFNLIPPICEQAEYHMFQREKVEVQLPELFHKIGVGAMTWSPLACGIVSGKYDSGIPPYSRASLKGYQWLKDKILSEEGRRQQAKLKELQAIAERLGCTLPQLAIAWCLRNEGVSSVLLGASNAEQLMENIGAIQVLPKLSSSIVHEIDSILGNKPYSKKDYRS
Chain of Muscarinic acetylcholine receptor M4 (Homo sapiens) (P08173 whole entry, looked up): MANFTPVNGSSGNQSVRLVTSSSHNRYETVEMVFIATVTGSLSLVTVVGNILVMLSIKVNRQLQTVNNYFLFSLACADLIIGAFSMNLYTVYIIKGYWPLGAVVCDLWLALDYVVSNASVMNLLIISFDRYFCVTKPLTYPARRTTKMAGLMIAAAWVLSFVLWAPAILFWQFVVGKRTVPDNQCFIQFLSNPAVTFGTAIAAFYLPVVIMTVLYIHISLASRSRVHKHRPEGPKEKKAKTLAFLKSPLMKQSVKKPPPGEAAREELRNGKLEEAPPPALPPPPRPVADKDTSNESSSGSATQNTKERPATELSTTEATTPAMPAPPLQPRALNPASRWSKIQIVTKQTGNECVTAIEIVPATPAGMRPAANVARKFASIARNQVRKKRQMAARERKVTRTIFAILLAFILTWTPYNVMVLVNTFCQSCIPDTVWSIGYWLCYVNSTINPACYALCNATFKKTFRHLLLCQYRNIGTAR

One may read the inhibition as the drop in the measured response relative to a control, in per cent. Take `Cc1cnn(C(=S)NCc2ccco2)c1`: the cell count in experiment [1] worked out at 465. In addition, the inhibition was -13.6% (inactive) in experiment [1], -15.2% (inactive) in experiment [3], 6.4% (inactive) in experiment [7] and 1.55% (inactive) in experiment [8]. In experiment [2], the inhibition of aggregation is 17.2% (inactive). The nuclei count was determined as 94.5% in experiment [2] and 99.9% in experiment [3]. Moreover, the fluorescence slope was -0.49 (inactive) in experiment [4] and 0.0043 (inactive) in experiment [6]. Besides, in experiment [5], the NADPH fluorescence slope was -3.2e-05 (inactive).

With `CCCOc1nc(N)c(C#N)c(-c2ccccc2F)c1C#N`, the cell count in experiment [1] was found to be 359. Moreover, the inhibition in experiment [1] was 1.2% (inactive); in experiment [3], -22.8% (inactive); in experiment [7], 9.25% (inactive); in experiment [8], 14% (inactive). In addition, in experiment [2], the inhibition of aggregation is 10.7% (inactive). The nuclei count in experiment [2] amounted to 98.5%; in experiment [3], 99.6%. Besides, the fluorescence slope in experiment [4] is -0.547 (inactive); in experiment [6], 0.00463 (inactive). In addition, the NADPH fluorescence slope in experiment [5] was 2.2e-05 (inactive).

`Cc1cc(C)n(CCCNC(=O)c2ccc(S(=O)(=O)NCc3ccco3)cc2)n1`: the cell count in experiment [1] worked out at 682. Moreover, the inhibition in experiment [1] is -4.4% (inactive); in experiment [3] it was -9.9% (inactive); in experiment [7], 18.9% (inactive); in experiment [8], 23% (inactive). In addition, the inhibition of aggregation in experiment [2] is -3.9% (inactive). For the same compound, the nuclei count was 108% in experiment [2] and 136% in experiment [3]. In addition, the figures for the fluorescence slope in experiment [4] and in experiment [6] were -0.562 (inactive) and 0.00603 (inactive), respectively. Also, the NADPH fluorescence slope in experiment [5] was -8.3e-05 (inactive).

`CCOc1ccccc1N1C(=O)CC(Sc2ncccc2C(=O)O)C1=O` (centres undefined): the cell count in experiment [1] was 890. The inhibition is -0.7% (inactive) in experiment [1], -111% (inactive) in experiment [3], 12.2% (inactive) in experiment [7] and 13.4% (inactive) in experiment [8]. Also, the inhibition of aggregation in experiment [2] was -13.3% (inactive). The values for the nuclei count in experiment [2] and in experiment [3] were 105% and 136%, respectively. The fluorescence slope was -0.46 (inactive) in experiment [4] and 0.00417 (inactive) in experiment [6]. Also, the NADPH fluorescence slope in experiment [5] is -8.3e-07 (inactive).

Turning to `COc1ccc2nc(C)cc(N3CCOCC3)c2c1`, the cell count in experiment [1] is 401. Besides, the inhibition was -8.1% (inactive) in experiment [1], -34.7% (inactive) in experiment [3], 16.2% (inactive) in experiment [7] and 18.7% (inactive) in experiment [8]. In addition, the inhibition of aggregation in experiment [2] is -8% (inactive). For the same compound, the nuclei count in experiment [2] stood at 104%; in experiment [3], 84.3%. Further, the fluorescence slope in experiment [4] is -0.484 (inactive); in experiment [6], 0.0041 (inactive). Further, in experiment [5], the NADPH fluorescence slope was -0.000239 (inactive).

With `CC(=O)Nc1nc(-c2ccc(Cl)cc2)nc(C)c1C(C)=O`, the cell count in experiment [1] came to 577. In addition, the inhibition was 0.5% (inactive) in experiment [1], -9.1% (inactive) in experiment [3], 2.94% (inactive) in experiment [7] and 6.23% (inactive) in experiment [8]. The inhibition of aggregation in experiment [2] is -13.8% (inactive). The nuclei count in experiment [2] was found to be 92.9%; in experiment [3], 90.1%. Further, the values for the fluorescence slope in experiment [4] and in experiment [6] were -0.261 (inactive) and 0.00747 (inactive), respectively. Further, the NADPH fluorescence slope in experiment [5] was -3.2e-05 (inactive).

As for `Cn1nnnc1SCC(=O)Nc1ccccc1C(=O)NCc1ccccc1`, the cell count in experiment [1] was found to be 368. Also, the inhibition is 7.2% (inactive) in experiment [1], -74.8% (inactive) in experiment [3], -6.6% (inactive) in experiment [7] and -17.1% (inactive) in experiment [8]. Also, the inhibition of aggregation in experiment [2] was 0.2% (inactive). Besides, the nuclei count in experiment [2] turned out to be 98.6%; in experiment [3], 124%. In addition, the figures for the fluorescence slope in experiment [4] and in experiment [6] were -0.275 (inactive) and 0.00734 (inactive), respectively. Also, the NADPH fluorescence slope in experiment [5] was -2.2e-05 (inactive).

On to `COc1ccc(-c2nnc3ccc(SC(C(C)=O)C(C)=O)nn23)cc1OC`, for which the cell count in experiment [1] worked out at 605. Further, the inhibition in experiment [1] was -17% (inactive); in experiment [3], -47.2% (inactive); in experiment [7], 13.7% (inactive); in experiment [8], 13.4% (inactive). For the same compound, in experiment [2], the inhibition of aggregation is 14.3% (inactive). The results for the nuclei count in experiment [2] and in experiment [3] were 100% and 94%, respectively. The figures for the fluorescence slope in experiment [4] and in experiment [6] were -0.348 (inactive) and 0.00579 (inactive), respectively. In experiment [5], the NADPH fluorescence slope is -5.5e-05 (inactive).

Turning to `O=C(Nc1ncnc2sc3c(c12)CCCCC3)c1ccco1`, the cell count in experiment [1] was found to be 260. The inhibition in experiment [1] was -7% (inactive); in experiment [3], 62.2% (inactive); in experiment [7], 21.8% (inactive); in experiment [8] it was 22.6% (inactive). Moreover, the inhibition of aggregation in experiment [2] was 32.4% (active). Besides, the nuclei count amounted to 85.3% in experiment [2] and 65.2% in experiment [3]. For the same compound, the figures for the fluorescence slope in experiment [4] and in experiment [6] were -0.542 (inactive) and 0.0064 (inactive), respectively. Moreover, the NADPH fluorescence slope in experiment [5] was -1.4e-05 (inactive).

Take `COCCNC(=O)C(C)OC(=O)c1nsc(Cl)c1Cl` (centres undefined): in experiment [1], the cell count worked out at 551. Besides, the inhibition is -8.3% (inactive) in experiment [1], -45.1% (inactive) in experiment [3], -6.04% (inactive) in experiment [7] and -22% (inactive) in experiment [8]. In addition, in experiment [2], the inhibition of aggregation was 0.5% (inactive). Also, the nuclei count worked out at 101% in experiment [2] and 115% in experiment [3]. Further, the values for the fluorescence slope in experiment [4] and in experiment [6] were -0.317 (inactive) and 0.00545 (inactive), respectively. For the same compound, in experiment [5], the NADPH fluorescence slope was 1e-05 (inactive).

Take `O=C(Nc1ccc(Cl)cc1)C1CC=CCC1C(=O)OCC(F)(F)C(F)F` (centres undefined): the cell count in experiment [1] was determined as 628. The inhibition in experiment [1] is 8.2% (inactive); in experiment [3], -17.6% (inactive); in experiment [7] it was 11.2% (inactive); in experiment [8], 3.19% (inactive). Besides, the inhibition of aggregation in experiment [2] is 31.1% (inactive). Further, the nuclei count in experiment [2] came to 88%; in experiment [3] it was 96.7%. Moreover, the fluorescence slope in experiment [4] is -0.319 (inactive); in experiment [6] it was 0.00812 (inactive). Moreover, the NADPH fluorescence slope in experiment [5] was -7e-05 (inactive).

`COc1ccc(OC(C)C(=O)N2CC(C)OC(C)C2)cc1` (centres undefined): the cell count in experiment [1] is 436. In addition, the inhibition in experiment [1] is 12.2% (inactive); in experiment [3], -7.5% (inactive); in experiment [7] it was 14.1% (inactive); in experiment [8], 30.8% (inactive). Moreover, the inhibition of aggregation in experiment [2] is -4.6% (inactive). In addition, the nuclei count in experiment [2] stood at 97.2%; in experiment [3], 120%. Also, the fluorescence slope in experiment [4] was -0.566 (inactive); in experiment [6] it was 0.00556 (inactive). In experiment [5], the NADPH fluorescence slope was 1.5e-06 (inactive).

Consider `O=C(CSc1nnnn1-c1ccccc1)Nc1nsc(-c2ccc(Cl)cc2)n1`, for which the cell count in experiment [1] came out at 449. Further, the inhibition in experiment [1] is -4.1% (inactive); in experiment [3], 59.2% (inactive); in experiment [7], 15.4% (inactive); in experiment [8] it was 15.1% (inactive). Moreover, the inhibition of aggregation in experiment [2] was 17.3% (inactive). The nuclei count was found to be 95.1% in experiment [2] and 130% in experiment [3]. For the same compound, the fluorescence slope was -0.561 (inactive) in experiment [4] and 0.00729 (inactive) in experiment [6]. Also, the NADPH fluorescence slope in experiment [5] was -3.3e-05 (inactive).

Take `Cn1cccc1-c1nc2ccc(NC(=O)c3ccco3)cc2[nH]1`: in experiment [1], the cell count came to 293. The inhibition in experiment [1] was -0.9% (inactive); in experiment [3] it was -8.2% (inactive); in experiment [7] it was -37.6% (inactive); in experiment [8], -102% (inactive). Further, the inhibition of aggregation in experiment [2] is -0.8% (inactive). In addition, the nuclei count in experiment [2] is 86.3%; in experiment [3] it was 110%. Moreover, the results for the fluorescence slope in experiment [4] and in experiment [6] were -0.429 (inactive) and 0.00457 (inactive), respectively. The NADPH fluorescence slope in experiment [5] was 1e-06 (inactive).

The values above are taken from PubChem BioAssay.
